Source: ChEMBL document CHEMBL4177546, “Development of a Selective Inhibitor of Protein Arginine Deiminase 2” (J Med Chem, 2017)

Tests used:
[1] = organism: Homo sapiens; test: Selectivity ratio of Kinact/Ki for recombinant His6-tagged PAD1 (unknown origin) to Kinact/Ki for recombinant full length N-terminal GST-tagged human PAD4 expressed in Escherichia coli Rosetta cells
How it was run: (§1)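 Enzyme at 2.0 μM (PAD1, PAD2, PAD4) or 5.0 μM (PAD3) incubated at 37 °C with various inhibitor concentrations in 50 mM HEPES, 10 mM CaCl₂, 2 mM DTT, pH 7.6. Timed aliquots moved into substrate mix: 10 mM BAEE, or 10 mM BAA for PAD3. […] Selectivity ratios taken from these values.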

[2] = organism: Homo sapiens; test: Selectivity ratio of Kinact/Ki for recombinant His6-tagged PAD3 (unknown origin) to Kinact/Ki for recombinant full length N-terminal GST-tagged human PAD4 expressed in Escherichia coli Rosetta cells; how it was run: as §1
[3] = organism: Homo sapiens; test: Selectivity ratio of Kinact/Ki for recombinant human PAD2 expressed in Escherichia coli BL21(DE3)pLysS cells to Kinact/Ki for recombinant full length N-terminal GST-tagged human PAD4 expressed in Escherichia coli Rosetta cells; how it was run: as §1
[4] = organism: Homo sapiens; test: Selectivity ratio of Kinact/Ki for recombinant full length N-terminal GST-tagged human PAD4 expressed in Escherichia coli Rosetta to Kinact/Ki for recombinant His6-tagged PAD3 (unknown origin); how it was run: as §1
[5] = organism: Homo sapiens; test: Selectivity ratio of Kinact/Ki for recombinant His6-tagged PAD1 (unknown origin) to Kinact/Ki for recombinant His6-tagged PAD3 (unknown origin); how it was run: as §1
[6] = organism: Homo sapiens; test: Selectivity ratio of Kinact/Ki for recombinant human PAD2 expressed in Escherichia coli BL21(DE3)pLysS to Kinact/Ki for recombinant His6-tagged PAD3 (unknown origin); how it was run: as §1
[7] = biological target: Protein-arginine deiminase type-2 (Homo sapiens, UniProt Q9Y2J8); test: Binding affinity to human PAD2 expressed in HEK293T cells assessed as protein occupancy at 25 uM preincubated for 15 mins followed by ionomycin addition measured after 1 hr in presence of CaCl2 by RIBFA probe based SDS-PAGE analysis relative to control; assay type: cell-based
Chain of Protein-arginine deiminase type-2 (Q9Y2J8 whole entry): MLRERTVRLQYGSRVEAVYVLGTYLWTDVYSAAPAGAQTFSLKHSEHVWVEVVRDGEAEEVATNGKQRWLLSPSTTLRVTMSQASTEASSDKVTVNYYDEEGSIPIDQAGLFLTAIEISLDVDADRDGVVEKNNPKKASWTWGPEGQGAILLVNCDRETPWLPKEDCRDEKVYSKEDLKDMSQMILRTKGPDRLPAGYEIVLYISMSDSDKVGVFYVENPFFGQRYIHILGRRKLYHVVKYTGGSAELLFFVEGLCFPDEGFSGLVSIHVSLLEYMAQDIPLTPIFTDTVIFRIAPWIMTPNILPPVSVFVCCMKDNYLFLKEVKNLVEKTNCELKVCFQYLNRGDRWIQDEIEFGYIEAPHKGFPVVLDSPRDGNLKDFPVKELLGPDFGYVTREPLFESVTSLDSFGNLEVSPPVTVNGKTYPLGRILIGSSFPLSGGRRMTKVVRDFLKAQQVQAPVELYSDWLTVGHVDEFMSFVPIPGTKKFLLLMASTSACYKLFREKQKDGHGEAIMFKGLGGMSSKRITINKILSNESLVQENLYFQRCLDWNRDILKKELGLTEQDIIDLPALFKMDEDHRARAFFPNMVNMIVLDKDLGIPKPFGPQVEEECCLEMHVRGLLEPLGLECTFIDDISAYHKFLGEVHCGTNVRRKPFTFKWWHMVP
How it was run: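 Adherent HEK293T/PAD2 cells at 80–90% confluence in HBS with 2 mM CaCl₂ at 37 °C. Inhibitor (in DMSO) added for 15 min, then ionomycin (0.5 μM final) for 1 h. Cells washed and lysed in 1% Triton X-100. Lysate (2 μg/μL) labelled with RIBFA probe (2 μM) plus 2 mM CaCl₂ for 1 h at 37 °C. Gel resolved and fluorescence scanned (~546/579 nm). PAD2 occupancy expressed relative to DMSO control.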

| Selectivity ratio [4] | Selectivity ratio [5] | Selectivity ratio [6] | Activity [7] | Structure (SMILES) | Selectivity ratio [1] | Selectivity ratio [2] | Selectivity ratio [3] |
| --- | --- | --- | --- | --- | --- | --- | --- |
|  |  |  |  | CCN1Cc2cccc(C(=O)N[C@@H](CCCNC(=N)CF)c3nc4c(OC)cccc4n3CC)c2C1=O | 28 | 2 | 40 |
|  |  |  |  | CCN1Cc2cccc(C(=O)N[C@@H](CCCNC(=N)CF)c3nc4cc(OC)ccc4n3CC)c2C1=O | 28 | 2.7 | 70 |
| 1 | 25 | 8.9 |  | Cn1c([C@H](CCCNC(=N)CF)NC(=O)c2cccc3c2C(=O)NC3)nc2ccccc21 |  |  |  |
|  |  |  |  | CCN1Cc2cccc(C(=O)N[C@@H](CCCNC(=N)CCl)c3nc4ccccc4n3CC)c2C1=O | 18 | 2.1 | 14 |
| 2.4 | 12 | 20 |  | CC(C)n1c([C@H](CCCNC(=N)CF)NC(=O)c2cccc3c2C(=O)NC3)nc2ccccc21 |  |  |  |
|  |  |  |  | CCn1c([C@H](CCCNC(=N)CCl)NC(=O)c2cccc3c2C(=O)NC3)nc2cc(OC)ccc21 | 21 | 4.4 | 16 |
| 2.6 | 32 | 58 | < 37% | COc1cccc2c1nc([C@H](CCCNC(=N)CF)NC(=O)c1cccc3c1C(=O)N(C(C)C)C3)n2C |  |  |  |
|  |  |  |  | CCN1Cc2cccc(C(=O)N[C@@H](CCCNC(=N)CF)c3nc4cc(OC)ccc4[nH]3)c2C1=O | 4.4 | 3.6 | 6.3 |
|  |  |  |  | CCN1Cc2cccc(C(=O)N[C@@H](CCCNC(=N)CCl)c3nc4c(OC)cccc4[nH]3)c2C1=O | 5 | 1 | 2.3 |
|  |  |  |  | Cn1c([C@H](CCCNC(=N)CF)NC(=O)c2ccccc2C(=O)O)nc2ccccc21 | 40 | 1.3 | 15 |
| 2.2 | 7.3 | 3.5 to 114 |  | COc1ccc2[nH]c([C@H](CCCNC(=N)CCl)NC(=O)c3cccc4c3C(=O)NC4)nc2c1 |  |  | 95 |
|  |  |  |  | COc1cccc2[nH]c([C@H](CCCNC(=N)CCl)NC(=O)c3cccc4c3C(=O)NC4)nc12 | 30 | 6.9 | 11 |
| 1.3 | 3.9 | 3.9 |  | COc1cccc2c1nc([C@H](CCCNC(=N)CCl)NC(=O)c1cccc3c1C(=O)NC3)n2C |  |  |  |
| 2.1 | 6.5 | 2.3 |  | N=C(CCl)NCCC[C@H](NC(=O)c1cccc2c1C(=O)NC2)c1nc2ccccc2[nH]1 |  |  |  |
|  |  |  |  | CCOc1cccc2c1nc([C@H](CCCNC(=N)CCl)NC(=O)c1cccc3c1C(=O)N(CC)C3)n2C | 12 | 5.5 | 43 |
|  |  |  |  | CCN1Cc2cccc(C(=O)N[C@@H](CCCNC(=N)CCl)c3nc4c(OC)cccc4n3CC)c2C1=O | 31 | 3.4 | 27 |
|  |  |  |  | CCN1Cc2cccc(C(=O)N[C@@H](CCCNC(=N)CF)c3nc4ccccc4n3C(C)C)c2C1=O | 10 | 3.4 | 22 |
|  |  |  |  | COc1cccc2[nH]c([C@H](CCCNC(=N)CF)NC(=O)c3cccc4c3C(=O)NC4)nc12 | 42 | 3.8 | 8 |
|  |  |  |  | CC(C)n1c([C@H](CCCNC(=N)CCl)NC(=O)c2cccc3c2C(=O)NC3)nc2ccccc21 | 27 | 3.2 | 8 |
| 3.8 | 47 | 125 |  | CCN1Cc2cccc(C(=O)N[C@@H](CCCNC(=N)CF)c3nc4cc(OC)ccc4n3C)c2C1=O |  |  |  |
|  |  |  |  | CCOc1cccc2c1nc([C@H](CCCNC(=N)CF)NC(=O)c1cccc3c1C(=O)N(CC)C3)n2C | 8.9 | 1 | 26 |
|  |  |  |  | CCN1Cc2cccc(C(=O)N[C@@H](CCCNC(=N)CCl)c3nc4ccccc4n3C(C)C)c2C1=O | 11 | 2 | 6.8 |
|  |  | 18 |  | CCn1c([C@H](CCCNC(=N)CF)NC(=O)c2ccccc2C(=O)O)nc2ccccc21 | 39 | 1.7 | 31 |
|  |  |  |  | COc1cccc2c1nc([C@H](CCCNC(=N)CCl)NC(=O)c1cccc3c1C(=O)N(C)C3)n2C | 6.8 | 2.2 | 11 |

| Selectivity ratio [4] | Selectivity ratio [5] | Selectivity ratio [6] | Activity [7] | Structure (SMILES) | Selectivity ratio [1] | Selectivity ratio [2] | Selectivity ratio [3] |
| --- | --- | --- | --- | --- | --- | --- | --- |
|  |  |  |  | COc1cccc2c1nc([C@H](CCCNC(=N)CCl)NC(=O)c1cccc3c1C(=O)N(C(C)C)C3)n2C | 3.5 | 1.2 | 4.1 |
| 1 | 4.3 | 1.9 |  | Cn1c([C@H](CCCNC(=N)CCl)NC(=O)c2ccccc2C(=O)O)nc2ccccc21 |  |  |  |
|  |  |  |  | CCN1Cc2cccc(C(=O)N[C@@H](CCCNC(=N)CCl)c3nc4cc(OC)ccc4n3CC)c2C1=O | 21 | 8.4 | 27 |
|  |  |  |  | CCN1Cc2cccc(C(=O)N[C@@H](CCCNC(=N)CCl)c3nc4cc(OC)ccc4[nH]3)c2C1=O | 7.8 | 4.1 | 9.1 |
|  |  |  |  | Cn1c([C@H](CCCNC(=N)CCl)NC(=O)c2cccc3c2C(=O)NC3)nc2ccccc21 | 61 | 2 | 3.1 |
| 1.1 | 30 | 106 | < 37% | COc1cccc2c1nc([C@H](CCCNC(=N)CF)NC(=O)c1cccc3c1C(=O)N(C)C3)n2C |  |  |  |
| 1.3 | 3.9 | 5 |  | CCN1Cc2cccc(C(=O)N[C@@H](CCCNC(=N)CCl)c3nc4c(OC)cccc4n3C)c2C1=O |  |  |  |
|  |  |  |  | CC(C)n1c([C@H](CCCNC(=N)CCl)NC(=O)c2ccccc2C(=O)O)nc2ccccc21 | 68 | 3.8 | 38 |
|  |  |  |  | CCn1c([C@H](CCCNC(=N)CF)NC(=O)c2cccc3c2C(=O)NC3)nc2cc(OC)ccc21 | 24 | 2.5 | 50 |
|  |  |  |  | CCOc1cccc2c1nc([C@H](CCCNC(=N)CCl)NC(=O)c1cccc3c1C(=O)NC3)n2C | 24 | 2.7 | 30 |
|  |  |  |  | CCn1c([C@H](CCCNC(=N)CCl)NC(=O)c2cccc3c2C(=O)NC3)nc2ccccc21 | 10 | 1.8 | 4.8 |
|  |  |  |  | CCn1c([C@H](CCCNC(=N)CCl)NC(=O)c2cccc3c2C(=O)NC3)nc2c(OC)cccc21 | 50 | 2.9 | 19 |
| 3.5 | 13 | 5.4 to 114 |  | COc1ccc2[nH]c([C@H](CCCNC(=N)CF)NC(=O)c3cccc4c3C(=O)NC4)nc2c1 |  |  | 95 |
| 10 | 24 | 3.3 |  | N=C(CF)NCCC[C@H](NC(=O)c1cccc2c1C(=O)NC2)c1nc2ccccc2[nH]1 |  |  |  |
|  |  |  |  | CC(C)n1c([C@H](CCCNC(=N)CF)NC(=O)c2ccccc2C(=O)O)nc2ccccc21 | 49 | 4.4 | 54 |
| 1.4 | 4.3 | 1.5 |  | CCN1Cc2cccc(C(=O)N[C@@H](CCCNC(=N)CCl)c3nc4ccccc4[nH]3)c2C1=O |  |  |  |
|  |  |  |  | COc1cccc2c1nc([C@H](CCCNC(=N)CCl)NC(=O)c1cccc3c1C(=O)N(C1CC1)C3)n2C | 4.7 | 1.1 | 6.7 |
|  |  |  |  | CCN1Cc2cccc(C(=O)N[C@@H](CCCNC(=N)CF)c3nc4c(OC)cccc4[nH]3)c2C1=O | 107 | 12 | 32 |
| 1.2 | 21 | 19 |  | CCN1Cc2cccc(C(=O)N[C@@H](CCCNC(=N)CCl)c3nc4ccccc4n3C)c2C1=O |  |  |  |
|  |  |  |  | CCN1Cc2cccc(C(=O)N[C@@H](CCCNC(=N)CF)c3nc4ccccc4n3C)c2C1=O | 6.1 | 1.9 | 11 |
|  |  |  |  | CCN1Cc2cccc(C(=O)N[C@@H](CCCNC(=N)CCl)c3nc4cc(OC)ccc4n3C)c2C1=O | 37 | 9.3 | 32 |
|  |  |  |  | COc1ccc2c(c1)nc([C@H](CCCNC(=N)CCl)NC(=O)c1cccc3c1C(=O)NC3)n2C | 25 | 2.4 | 10 |
| 1.2 | 4.3 | 1.6 |  | CCn1c([C@H](CCCNC(=N)CCl)NC(=O)c2ccccc2C(=O)O)nc2ccccc21 |  |  |  |
